Source: PubChem (several laboratories)
GSK3beta inhib: human GSK3beta kinase inhibitors, primary screen, biochemical, cell-free homogeneous, HTS; Glycogen synthase kinase-3 beta (Homo sapiens), P49841; GST-GSK3beta kinase, ADP-Glo luminescence, 60 min; active compounds read low; activity score (negative = inhibition), % at 10 µM; 0.038% of 300,000 active; AID 2097, 2009;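 active = more than half of replicate wells score below -50%, meaning over 50% inhibition versus plate controls; inconclusive = some replicates but at most half score below -50%; inactive = no replicate scores below -50%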
Target sequence (P49841 whole entry, looked up): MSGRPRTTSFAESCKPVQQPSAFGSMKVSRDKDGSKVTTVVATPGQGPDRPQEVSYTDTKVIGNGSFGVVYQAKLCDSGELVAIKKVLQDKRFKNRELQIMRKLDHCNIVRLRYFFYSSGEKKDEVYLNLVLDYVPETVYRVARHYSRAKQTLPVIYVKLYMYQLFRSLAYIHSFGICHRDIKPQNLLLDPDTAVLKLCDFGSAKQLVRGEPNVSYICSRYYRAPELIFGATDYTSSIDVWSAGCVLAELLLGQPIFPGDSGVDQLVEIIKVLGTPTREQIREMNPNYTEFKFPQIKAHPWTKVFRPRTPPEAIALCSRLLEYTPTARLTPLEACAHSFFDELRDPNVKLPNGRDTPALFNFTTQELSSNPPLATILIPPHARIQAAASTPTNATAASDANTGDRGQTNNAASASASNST
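Test system – GST-tagged human GSK3beta kinase, cell-free · Incubation – 60 min enzyme reaction, room temperature · Signal – ADP-Glo luminescence · Also added – peptide substrate and ATP at 25 µM · Controls – DMSO neutral wells and GW8510 at 20 µM as positive · Buffer or medium – Tris/MgCl2 kinase buffer · Measure – Luminescence-derived activity versus plate DMSO and GW8510 wells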
PolyA inh: polyadenylation inhibitors in yeast reporter cells, primary screen, luminescence, S. cerevisiae; 0.02% of 300,000 active; S. cerevisiae SKY197-pL101 polyadenylation reporter, beta-gal luminescence; efflux-impaired pdr1/pdr3 knockout yeast; score 100 = 6 SD above DMSO; activity score, % at 12 µM; AID 1875, 2009;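 active = lowest replicate activity score at least 50, where 100 means six control SD above control mean; inconclusive = lowest score under 50 but half or more replicates reach 50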;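 note: yeast exposed to compound for 9 h at 30 °C; higher score means more reporter readthrough which indicates perturbed polyadenylation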
Efflux pump inh: inhibitors of Candida efflux pumps in yeast, primary screen, S. cerevisiae, Nile Red, multiplex; S. cerevisiae Candida pump triplex; inhibition, % at 10 µM; 0.44% of 330,000 active; AID 485275, 2010;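 active = plate passing quality check with inhibition over a set limit, or well fluorescence over plate mean plus 4 SD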;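 note: Nile Red retained in pooled yeast measured as flow cytometry median fluorescence; higher means more Nile Red kept so more efflux inhibition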
STK33 inh: inhibitors of purified STK33 kinase, primary screen, biochemical, ADP-Glo luminescence, homogeneous, cell-free; Serine/threonine-protein kinase 33 (Homo sapiens), Q9BYT3; MBP phosphorylation; inhibition, % at 10 µM; 0.073% of 320,000 active;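 active = inhibition at or above 25%, using the most active replicate where run in duplicate; inactive = inhibition below 25%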
GSK3 alpha inh: blockers of GSK3A enzyme activity – biochemical, luminescence, cell-free homogeneous, HTS, primary screen | 0.1% of 320,000 active | GSK-3 alpha kinase, ADP-Glo luminescence, 60 min | inhibition, % at 10 µM;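 active = more than half of replicates show inhibition above 20%; inconclusive = some but at most half of replicates above 20% inhibition; inactive = no replicate shows inhibition above 20%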;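 note: GST-tagged GSK-3 alpha with peptide substrate and 25 µM ATP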
Yeast cmpd fluor: compound fluorescence in yeast efflux pump counter-screen | shares compounds with Efflux pump inh | S. cerevisiae AD/pABC3, flow cytometry | fluorescence ratio to DMSO, % at 10 µM | 4% of 1,700 active;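 active = fluorescence ratio to DMSO above its plate's cutoff, the plate mean ratio plus 5 SD, cut at about 210% in these data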;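 note: unstained yeast with no Nile Red so the signal is compound autofluorescence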
CaMdr1 efflux inh: inhibitors of Candida albicans Mdr1 efflux, confirmation, flow cytometry, singleplex, Cherry Pick1 set | inhibition, % at 10 µM | S. cerevisiae AD/CaMDR1, Nile Red efflux | shares compounds with Efflux pump inh | 1% of 1,700 active; in the data active = inhibition above about 26%;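 note: higher means more Nile Red retained so more efflux inhibition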
CaCdr2 efflux inh: inhibitors of Candida albicans Cdr2 efflux pump, confirmation, S. cerevisiae AD/CaCDR2, flow cytometry, cherry pick 1, singleplex | shares compounds with Efflux pump inh | Nile Red retention ratio vs DMSO, % at 10 µM | 4% of 1,700 active | Nile Red retention; in the data active = Nile Red retention ratio vs DMSO above about 190%;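 note: higher ratio means more blocking of Cdr2 efflux of the dye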
Cdr1 pump inh: inhibitors of Candida albicans Cdr1 efflux pump, confirmation, S. cerevisiae AD/CaCDR1, flow cytometry, cherry pick 1, singleplex; shares compounds with Efflux pump inh; Nile Red efflux; inhibition, % at 10 µM; 1% of 1,700 active;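 active = inhibition above the screen-wide mean plus twice its standard deviation, cut at about 32% in these data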
Numbers stand for hits; i = inactive; ? = inconclusive; nt = no result shown; + = active, no number. An excerpt weighted towards active compounds, which were near 0.6% of everything screened.

SMILES | GSK3beta inhib | PolyA inh | Efflux pump inh | STK33 inh | GSK3 alpha inh | Yeast cmpd fluor | CaMdr1 efflux inh | CaCdr2 efflux inh | Cdr1 pump inh
O=c1c([N+](=O)[O-])cccn1Cc1cccc(Br)c1 | i | i | i | i | i | nt | nt | nt | nt
CN(C)N1C(N)=C(C#N)C(c2ccc3c(c2)OCO3)C2=C1CCCC2=O (stereo not drawn) | i | i | 2.3 | i | i | i | i | i | i
COc1ccccc1/C=C/C1=NC(=C\C=C/c2ccccc2)/C(=O)O1 | i | nt | 5.2 | i | i | i | i | i | i
CCOC(=O)c1ccc(NC(=O)CSc2nc3c(c(=O)n2-c2ccccc2OC)SCC3)cc1 | i | i | i | i | i | nt | nt | nt | nt
O=C(COc1ccc(F)cc1)Nc1nnc(C2CC2)s1 | i | i | i | i | i | i | i | i | i
COc1cc(/C=C2\N=C(c3ccccc3)OC2=O)ccc1OCc1c(C)no[n+]1[O-] | i | i | 10 | i | i | i | i | i | i
CN(CC(=O)Nc1cccc(F)c1)C(=O)CCCc1cccs1 | i | i | i | i | i | nt | nt | nt | nt
CCCOc1ccc(C(=O)NNC(=O)CCNC(=O)c2ccccc2Cl)cc1OC | i | i | i | i | i | nt | nt | nt | nt
CC1(C)Oc2ccc(C(=O)NC3CCCC3)cc2N(CC(=O)NC2CCCCC2)C1=O | i | i | i | i | nt | nt | nt | nt | nt
CC(C)(C)c1ccc(C(=O)OC/C(O)=C(\C#N)c2nc3ccccc3s2)cc1 | i | i | i | i | i | nt | nt | nt | nt
Cc1cc(C(=O)COC(=O)c2ccc[nH]c2=O)c(C)n1-c1ccc(F)cc1 | i | i | 27.8 | i | i | i | i | i | i
COc1ccc(C2=NOC(Cn3nc(C(=O)NCC4CC4)cc3-c3ccccc3)C2)cc1 (stereo not drawn) | i | i | i | i | i | nt | nt | nt | nt
CCn1c(=O)c2ccccc2n(Cc2ccc([N+](=O)[O-])cc2)c1=O | i | i | 0.6 | i | i | i | i | i | i
CCn1c(/C=C/c2ccc(O)c(O)c2)nc2ccccc2c1=O | i | i | 1.0 | i | i | i | i | i | i
COc1ccc(-n2c(CNC(=O)COc3ccc(Cl)cc3Cl)n[nH]c2=S)cc1 | i | i | i | i | i | nt | nt | nt | nt
CCCCCCCNC(=O)CN1N=C(c2ccc(C)cc2)CCC1=O | i | i | i | i | i | nt | nt | nt | nt
CCCCN=C(NNc1ccc(Br)cc1)C(=O)OCC | i | i | 17 | i | i | i | i | i | i
CN(C(=O)c1ccc(NC(=O)c2ccco2)cc1)c1ccccc1 | i | i | i | i | i | i | i | i | i
O=C(CCl)Nc1ccc2c(c1)OCO2 | i | i | 1.2 | i | i | i | i | i | i
COc1cccc(-c2nc(NCCN3CCOCC3)c3ccccc3n2)c1O | i | i | i | i | i | nt | nt | nt | nt
O=C(/C=C/c1ccccc1[N+](=O)[O-])Nc1cccnc1 | i | i | i | i | i | nt | nt | nt | nt
CCC(C(=O)Nc1cc(F)ccc1F)n1nc(C)c2c(C)n(-c3ccc(C)cc3)nc2c1=O (stereo not drawn) | i | i | 5.0 | i | i | i | i | i | i
COc1cc2sc(-c3ccccc3OC)c(-c3ccc(OCCN4CCOCC4)cc3)c2cc1OC | nt | nt | i | nt | nt | i | i | i | i
N#CC1=C(N)Oc2cc(N)ccc2C1C1CCCCC1 (stereo not drawn) | i | i | i | i | i | nt | nt | nt | nt
COc1ccc(/C=C2\SC(=S)N(CCC(=O)NC3=NCCS3)C2=O)cc1OC | i | i | 5.5 | i | i | i | i | i | i
SMILES | GSK3beta inhib | PolyA inh | Efflux pump inh | STK33 inh | GSK3 alpha inh | Yeast cmpd fluor | CaMdr1 efflux inh | CaCdr2 efflux inh | Cdr1 pump inh
Cc1ccc(CC2CC(=O)N(Cc3ccco3)C2=O)cc1 (stereo not drawn) | i | i | 1.2 | i | i | i | i | i | i
CCOC(=O)c1cc([N+](=O)[O-])c([N+](=O)[O-])cc1NC(C)=O | i | i | i | i | i | nt | nt | nt | nt
CCOC(=O)C1=C(COC(=O)COc2cccc(C)c2C)NC(=O)NC1C (stereo not drawn) | nt | nt | i | i | i | nt | nt | nt | nt
O=C(O)CCCN1C(=O)/C(=C/c2ccc(-c3nc4ccccc4s3)o2)SC1=S | i | i | i | i | nt | 219.8 | i | + | i
COc1cc(CNC(C)(C)CO)cc(Br)c1OCc1ccc(Cl)cc1Cl | i | i | i | i | i | nt | nt | nt | nt
OC(COCc1ccc(Cl)cc1)CN1CCCCC1 (stereo not drawn) | i | i | 1.1 | i | i | i | i | i | i
Cc1cccc(NC(=O)CCCc2ccccc2)c1C | i | i | i | i | i | nt | nt | nt | nt
CC1CCCCC12NC(=O)N(CC(=O)NC1CCCc3ccccc31)C2=O (stereo not drawn) | i | i | 0.9 | i | i | i | i | i | i
Cc1sc(NC(=O)c2ccco2)c(CN2CCN(Cc3ccccc3)CC2)c1C | i | i | i | i | i | nt | nt | nt | nt
COc1ccc2cc1Oc1ccc(cc1)C[C@H]1c3c(cc(OC)c4c3Oc3c(ccc5c3[C@H](C2)N(C)CC5)O4)CCN1C | nt | nt | 4.3 | i | i | i | i | i | i
O=C(Nc1ccc2c(c1)OCCO2)C1CCCN(S(=O)(=O)c2cnc[nH]2)C1 (stereo not drawn) | i | i | i | nt | nt | nt | nt | nt | nt
CCCCN1C(N)=NC[C@@H]1Cc1ccc(O)cc1 | i | i | i | i | i | i | i | i | i
CC1(C(=O)O)COC(c2ccc(Cl)cc2)OC1 (stereo not drawn) | i | i | i | i | i | nt | nt | nt | nt
O=C(Nc1ccccc1N1CCOCC1)c1cccc(Oc2ccccc2)c1 | i | i | i | i | i | nt | nt | nt | nt
Cc1ccc(NC(=O)NCCCN2CCOCC2)cc1 | i | i | i | i | i | nt | nt | nt | nt
CC(C)CCN1C(=O)c2cccc3c(N)ccc(c23)C1=O | i | i | 0.5 | i | i | 335 | i | i | i
COc1ccccc1NC(=O)COC(=O)c1cc([N+](=O)[O-])ccc1N1CCCC1 | nt | nt | 0.9 | i | i | i | i | i | i
Nc1nc(NCCOCCO)nc(N2CCCCCC2)c1[N+](=O)[O-] | i | i | i | i | i | nt | nt | nt | nt
COC(=O)NCc1ccc(S(=O)(=O)N2CCOCC2)cc1 | i | i | 0.5 | i | i | i | i | i | i
Cc1ccc(OCC(=O)NNC(=O)CSc2ncc(C#N)c(N)n2)cc1 | i | i | 18 | i | i | i | i | i | i
CCOCCCNC(=O)C(c1ccc(OC)cc1)N(Cc1ccc2c(c1)OCO2)C(=O)c1ccccc1O (stereo not drawn) | i | i | i | i | i | nt | nt | nt | nt
